We go through 7 molecules from ChEMBL document CHEMBL2074053, “Modified jatrophane diterpenes as modulators of multidrug resistance from Euphorbia dendroides L” (Bioorg Med Chem, 2003).

Type in all cases: functional, cell-based
Details in all cases: k562/r7, 5 µM

The target in data set [1] is T1, ATP-dependent translocase ABCB1 (Homo sapiens, UniProt P08183). In words: TP_TRANSPORTER: inhibition of Daunomycin efflux (Daunomycin: 10 uM, 13alpha-OH Terracinolide B: 5 uM) in K562/R7 cells. An outline of the steps: (§1)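 Cells washed twice in ice-cold PBS and held on ice. Intracellular daunomycin read by flow cytometry. Efflux inhibition is the fluorescence shift relative to 2 µM cyclosporin A as positive control. Duplicates, at least three separate experiments.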

Data set [2] concerns the target T1, ATP-dependent translocase ABCB1. In words: TP_TRANSPORTER: inhibition of Daunomycin efflux (Daunomycin: 10 uM, 13alpha-OH Terracinolide G: 5 uM) in K562/R7 cells. An outline of the steps:
as §1

For data set [3] the target is unchanged. In words: TP_TRANSPORTER: inhibition of Daunomycin efflux (Daunomycin: 10 uM, Terracinolide L: 5 uM) in K562/R7 cells. The procedure, abridged: as §1
Data set [4] has the same target. As to the kind of experiment: TP_TRANSPORTER: inhibition of Daunomycin efflux (Daunomycin: 10 uM, Epiabeodendroidin F: 5 uM) in K562/R7 cells. An outline of the steps: as §1
The target is the same in data set [5]. In words: TP_TRANSPORTER: inhibition of Daunomycin efflux (Daunomycin: 10 uM, Terracinolide B: 5 uM) in K562/R7 cells. The procedure, abridged:
as §1

For data set [6] the target is unchanged. In words: TP_TRANSPORTER: inhibition of Daunomycin efflux (Daunomycin: 10 uM, Terracinolide C: 5 uM) in K562/R7 cells. The procedure, abridged: as §1
Data set [7] has the same target. In words: TP_TRANSPORTER: inhibition of Daunomycin efflux (Daunomycin: 10 uM, Terracinolide K: 5 uM) in K562/R7 cells. The procedure, abridged: as §1

T1 sequence (P08183 whole entry): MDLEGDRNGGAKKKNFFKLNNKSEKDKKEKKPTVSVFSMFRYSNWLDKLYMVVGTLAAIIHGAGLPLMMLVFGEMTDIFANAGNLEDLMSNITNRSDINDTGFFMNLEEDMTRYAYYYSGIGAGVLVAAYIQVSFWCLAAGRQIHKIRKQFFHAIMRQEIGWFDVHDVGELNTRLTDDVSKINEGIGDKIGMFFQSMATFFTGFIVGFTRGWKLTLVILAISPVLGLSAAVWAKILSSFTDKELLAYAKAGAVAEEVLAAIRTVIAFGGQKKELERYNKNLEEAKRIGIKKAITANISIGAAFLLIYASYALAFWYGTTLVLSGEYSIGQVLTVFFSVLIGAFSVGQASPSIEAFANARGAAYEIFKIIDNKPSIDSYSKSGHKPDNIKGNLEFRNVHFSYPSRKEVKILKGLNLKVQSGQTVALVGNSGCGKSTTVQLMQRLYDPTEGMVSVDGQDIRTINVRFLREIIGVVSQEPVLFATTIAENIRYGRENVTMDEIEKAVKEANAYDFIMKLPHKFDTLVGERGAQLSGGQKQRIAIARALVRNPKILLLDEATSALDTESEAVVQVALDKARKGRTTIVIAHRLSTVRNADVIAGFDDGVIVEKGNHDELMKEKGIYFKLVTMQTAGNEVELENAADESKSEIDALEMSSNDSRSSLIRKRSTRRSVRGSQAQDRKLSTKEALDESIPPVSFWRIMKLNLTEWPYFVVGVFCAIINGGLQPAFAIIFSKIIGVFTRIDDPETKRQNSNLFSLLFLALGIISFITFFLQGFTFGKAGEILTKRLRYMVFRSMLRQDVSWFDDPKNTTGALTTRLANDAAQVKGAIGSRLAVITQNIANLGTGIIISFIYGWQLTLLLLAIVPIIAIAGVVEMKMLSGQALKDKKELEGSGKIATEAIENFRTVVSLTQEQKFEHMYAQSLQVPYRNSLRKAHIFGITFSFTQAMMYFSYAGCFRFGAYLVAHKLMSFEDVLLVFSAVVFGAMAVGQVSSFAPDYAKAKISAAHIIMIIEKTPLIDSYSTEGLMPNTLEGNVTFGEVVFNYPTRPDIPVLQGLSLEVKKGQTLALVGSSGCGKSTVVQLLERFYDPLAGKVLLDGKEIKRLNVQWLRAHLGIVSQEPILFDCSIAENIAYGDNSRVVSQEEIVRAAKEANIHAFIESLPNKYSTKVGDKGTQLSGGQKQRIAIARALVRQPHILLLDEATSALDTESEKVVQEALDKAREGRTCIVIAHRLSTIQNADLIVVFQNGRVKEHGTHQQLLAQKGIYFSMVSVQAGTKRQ

As to `CC(=O)O[C@H]1[C@@H](OC(C)=O)C(C)(C)/C=C/[C@@](C)(O)C(=O)[C@@]2(OC(C)=O)C[C@@](C)(OC(C)=O)[C@H](OC(C)=O)[C@@H]2[C@H]2OC(=O)CC[C@@]2(OC(C)=O)[C@@H]1OC(=O)C(C)C`, in data set [1], the Activity entry was “inhibitor [+]”.
On to `CC(=O)O[C@H]1[C@@H](OC(C)=O)C(C)(C)/C=C/[C@@](C)(O)C(=O)[C@@]2(O)C[C@@](C)(OC(C)=O)[C@H](OC(C)=O)[C@@H]2[C@H]2OC(=O)CC[C@@]2(OC(C)=O)[C@@H]1OC(=O)C(C)C`, for which, in data set [2], the Activity entry is “inhibitor [+]”.
Turning to `CC(=O)O[C@H]1[C@@H](OC(C)=O)C(C)(C)/C=C/[C@H](C)C(=O)[C@@]2(OC(C)=O)C[C@@](C)(O)[C@H](OC(C)=O)[C@@H]2[C@H]2OC(=O)CC[C@@]2(OC(=O)C(C)C)[C@@H]1OC(=O)C(C)C`, in data set [3], the Activity result is “is not an inhibitor [-]”.
With `C=C1[C@H](OC(=O)c2ccccc2)[C@@H](OC(C)=O)[C@@H](OC(C)=O)C(C)(C)/C=C/[C@H](C)[C@]2(O)C[C@@](C)(O)[C@H](OC(C)=O)[C@@H](C2=O)[C@H]1OC(=O)C(C)C` [EPIABEODENDROIDIN F], in data set [4], the Activity result is “inhibitor [+]”.
Turning to `CC(=O)O[C@H]1[C@@H](OC(C)=O)C(C)(C)/C=C/[C@H](C)C(=O)[C@@]2(OC(C)=O)C[C@@](C)(OC(C)=O)[C@H](OC(C)=O)[C@@H]2[C@H]2OC(=O)CC[C@@]2(OC(C)=O)[C@H]1OC(=O)C(C)C` [TERRACINOLIDE B], the Activity entry in data set [5] was “inhibitor [+]”.
`CC(=O)O[C@H]1[C@@H](OC(C)=O)C(C)(C)/C=C/[C@H](C)C(=O)[C@@]2(OC(C)=O)C[C@@](C)(OC(C)=O)[C@H](O)[C@@H]2[C@H]2OC(=O)CC[C@@]2(OC(C)=O)[C@@H]1OC(=O)C(C)C` [TERRACINOLIDE C]: in data set [6], the Activity result was “inhibitor [+]”.
For `CC(=O)O[C@H]1[C@@H](OC(C)=O)C(C)(C)/C=C/[C@H](C)C(=O)[C@@]2(OC(C)=O)C[C@@](C)(O)[C@H](OC(C)=O)[C@@H]2[C@H]2OC(=O)CC[C@@]2(OC(C)=O)[C@@H]1OC(=O)C(C)C` [TERRACINOLIDE K], the Activity entry in data set [7] was “inhibitor [+]”.
